For assay [1], the species on record is Rattus norvegicus. In words: Inhibition of calcium activation was assessed against calcium-induced constriction of potassium-depolarized rat aorta (Negative logarithm of the molar concentration). The format is functional, organism-based. To be noted: read-out: pA2 (converted).
The species named for assay [2] is Rattus norvegicus. The experiment in a line: Inhibitory effect of compound on calcium influx by high potassium in isolated rat aorta. The format is functional. In a few lines: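 Rat aortic strips; compound present 30 min before and during 45Ca incubation under high potassium. Strips then washed 60 min at 4 °C in La-substituted solution (73.8 mM LaCl3, 5.5 mM glucose, 24 mM Tris), dissolved in toluene at 40 °C, counted by liquid scintillation; expressed as apparent tissue 45Ca content (mmol/kg wet wt).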

For assay [3], the species on record is Rattus norvegicus. In words: Inhibitory effect of compound on contraction induced by high potassium in isolated rat aorta. The format is functional. In a few lines: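 Std-Wistar rat thoracic aorta spiral strips (3–4 mm × ~30 mm) under 1.0 g tension in Krebs-bicarbonate, 95% O2/5% CO2, 37 °C, depolarized; isometric contraction to Ca2+ recorded.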
The test system of assay [4] is Rattus norvegicus. The experiment in a line: Preventive effect of compound was measured on vasopressin-induced ST depression rats at 10 mg/kg po dose after 2 hr of administration; +=Differ from control value. Format: functional, organism-based. The arrangement: dose 10 mg/kg. In a few lines: (§1)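 Male Donryu rats (150-220 g), pentobarbital 60 mg/kg ip. Compound in 0.5% tragacanth given orally; vasopressin 0.2 IU/kg iv via femoral vein cannula. Lead II ECG ST depression measured every 30 s for 5 min after vasopressin. 10-20 experiments; + means p < 0.05 vs control, - not significant.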

Assay [5] relates to Rattus norvegicus. The experiment in a line: Preventive effect of compound was measured on vasopressin-induced ST depression rats at 10 mg/kg po dose after 3h of administration; +=Differ from control value. The format is functional, organism-based. The arrangement: dose 10 mg/kg. In a few lines: as §1
Assay [6] relates to Rattus norvegicus. The experiment in a line: Preventive effect of compound was measured on vasopressin-induced ST depression rats at 3 mg/kg po dose after 1 hr of administration; +=Differ from control value. Format: functional, organism-based. The arrangement: dose 3 mg/kg. In a few lines: as §1
For assay [7], the system named is Rattus norvegicus. In words: Preventive effect of compound was measured on methacholine-induced ST elevation in anesthetized rats at 0.1 mg/kg iv dose without test compound. The format is functional. In a few lines: (§2)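 Male Sprague-Dawley rats (~500 g), pentobarbital 60 mg/kg ip. Methacholine 8 μg/kg bolus via carotid cannula near aortic valve into coronary ostia, before, at 0.5 min and every 5 min after iv compound (femoral vein; vehicle 5% ethanol in saline). Lead II ECG ST amplitude; mean ± SE, n=5; paired Student's t-test.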

Assay [8] deals with Rattus norvegicus. In words: Preventive effect of compound was measured on methacholine-induced ST elevation in anesthetized rats at 0.3 mg/kg iv dose with test compound (0-90 min). Format: functional. In a few lines:
as §2

The subject of assay [9] is Rattus norvegicus. The experiment in a line: Preventive effect of compound was measured on methacholine-induced ST elevation in anesthetized rats at 0.3 mg/kg iv dose without test compound. Format: functional. In a few lines: as §2
For assay [10], the system named is Rattus norvegicus. The experiment in a line: Preventive effect of compound was measured on methacholine-induced ST elevation in anesthetized rats at 1 mg/kg iv dose with test compound (0-90 min). Format: functional. In a few lines: as §2
The test system of assay [11] is Rattus norvegicus. In words: Preventive effect of compound was measured on methacholine-induced ST elevation in anesthetized rats at 1 mg/kg iv dose without test compound. Format: functional. In a few lines: as §2
For assay [12], the system named is Rattus norvegicus. In words: Preventive effect of compound was measured on vasopressin-induced ST depression rats at 10 mg/kg po dose after 1 hr of administration; +=Differ from control value. The arrangement: dose 10 mg/kg. The format is functional, organism-based. In a few lines: as §1
Assay [13] concerns Rattus norvegicus. In words: Preventive effect of compound was measured on vasopressin-induced ST depression rats at 30 mg/kg po dose after 1 hr of administration; +=Differ from control value. The format is functional, organism-based. Set-up: dose 30 mg/kg. In a few lines:
as §1

For assay [14], the system named is Rattus norvegicus. In words: Preventive effect of compound was measured on vasopressin-induced ST depression rats at 30 mg/kg po dose after 7 hr of administration; +=Differ from control value. The format is functional, organism-based. The arrangement: dose 30 mg/kg. In a few lines:
as §1

Assay [15] is filed under the species Rattus norvegicus. In words: inhibitory effect of compound on contraction induced by high potassium in isolated rat aorta. The format is functional. In a few lines:
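Isolated rat aortic strips contracted with high potassium; compound added 30 min before measurement.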

Assay [16] relates to Rattus norvegicus. The experiment in a line: Preventive effect of compound was measured on vasopressin-induced ST depression rats at 10 mg/kg po dose after 3h of administration; -=No significance. The format is functional, organism-based. Set-up: dose 10 mg/kg. In a few lines:
as §1

The subject of assay [17] is Rattus norvegicus. The experiment in a line: Preventive effect of compound was measured on vasopressin-induced ST depression rats at 3 mg/kg po dose after 1 hr of administration; -=No significance. Format: functional, organism-based. Set-up: dose 3 mg/kg. In a few lines: as §1
Assay [18] deals with Rattus norvegicus. The experiment in a line: Preventive effect of compound was measured on methacholine-induced ST elevation in anesthetized rats at 0.1 mg/kg iv dose with test compound (0-90 min). The format is functional. In a few lines:
as §2

Assay [19] deals with Rattus norvegicus. The experiment in a line: Preventive effect of compound was measured on vasopressin-induced ST depression rats at 30 mg/kg po dose after 3h of administration; +=Differ from control value. The format is functional, organism-based. Set-up: dose 30 mg/kg. In a few lines:
as §1

In assay [20] the test system is Rattus norvegicus. The experiment in a line: Preventive effect of compound was measured on vasopressin-induced ST depression rats at 30 mg/kg po dose after 7 hr of administration; -=No significance. The format is functional, organism-based. Set-up: dose 30 mg/kg. In a few lines:
as §1

Molecules are shown by their SMILES. Activity calls are given as the source filed them. The calls are words filed in the database; no cut-off is given here.

Consider `O=C(CCCN1CCN(c2ccc(C(F)(F)F)cc2)CC1)NC1c2ccccc2C=Cc2ccccc21`, for which, in assay [1], the Kb was 2.09 nM.

`O=C(CCCN1CCN(c2ccccc2F)CC1)NC1c2ccccc2C=Cc2ccccc21`: the Kb in assay [1] was 3.47 nM. As to `O=C(CCCN1CCN(C(=O)Oc2ccccc2)CC1)NC1c2ccccc2CSc2ccccc21` (stereo not drawn), the Kb in assay [1] is 13.2 nM.

Turning to `COC(=O)C1=C(C)NC(C)=C(C(=O)OC)C1c1ccccc1[N+](=O)[O-]` [NIFEDIPINE], the figures for the IC50 in assay [2] and in assay [3] were 4 nM and 2 nM, respectively. For `O=C(CCCN1CCN(c2ccc(F)cc2)CC1)NC1c2ccccc2-c2ccccc21`, in assay [1], the Kb is 69.2 nM. The same measure, in the same setting: then `O=C(CCCCN1CCN(c2ccc(F)cc2)CC1)NC1c2ccccc2CSc2ccccc21` (stereo not drawn), with 3.47 nM; and `COc1ccc(CCN(C)CCCC(C#N)(c2ccc(OC)c(OC)c2)C(C)C)cc1OC` (stereo not drawn), with 6.92 nM; and `O=C(CCCN1CCN(Cc2ccccc2)CC1)NC1c2ccccc2C=Cc2ccccc21`, with 6.03 nM. Still for that read-out and setting: then `O=C(CCCN1CCN(Cc2ccccc2)CC1)NC1c2ccccc2CSc2ccccc21` (stereo not drawn), with 2.88 nM; and `O=C(CCCN1CCN(c2ccc(F)cc2)CC1)NC1c2ccccc2Sc2ccccc21`, with 10.5 nM; and `O=C(CCCN1CCN(C(=O)c2ccccc2)CC1)NC1c2ccccc2C=Cc2ccccc21`, with 20.9 nM. Regarding `O=C(CCCN1CCN(c2ccc(F)cc2)CC1)NC1c2ccccc2CSc2ccccc21.O=C(O)/C=C\C(=O)O` (stereo not drawn) [MONATEPIL MALEATE], the Activity result in assay [4] was “Differ from control value”; in [5], “Differ from control value”; in assay [6], “Differ from control value”; in [7], 0.198 delta mV; in assay [8] it was 0.093 delta mV; in assay [9] it was 0.203 delta mV. The Activity in assay [10] is on record as 0.088 delta mV; in assay [11] it was 0.241 delta mV; in assay [12], “Differ from control value”; in [13], “Differ from control value”; in assay [14], “Differ from control value”. Besides, the IC50 in assay [2] was found to be 16 nM; in assay [15] it was 21 nM. Further, the Kb in assay [1] was 1.95 nM. For the compound `O=C(CCCN1CCN(CCc2ccccc2)CC1)NC1c2ccccc2C=Cc2ccccc21`, the Kb in assay [1] is 8.91 nM. Same read-out and setting: the value for `O=C(CCCN1CCN(c2ccc([N+](=O)[O-])cc2)CC1)NC1c2ccccc2CSc2ccccc21` (stereo not drawn) was 7.94 nM; that for `O=C(CCCN1CCN(S(=O)(=O)Oc2ccccc2)CC1)NC1c2ccccc2CSc2ccccc21` (stereo not drawn) was 10.5 nM. On the same count and under the same terms, then `O=C(CCCN1CCN(c2ccccc2F)CC1)NC1c2ccccc2CSc2ccccc21` (stereo not drawn), with 3.24 nM; and `O=C(CCCN1CCN(c2ccccc2)CC1)NC1c2ccccc2CSc2ccccc21` (stereo not drawn), with 1.74 nM; and `O=C(CCCN1CCN(c2ccc(F)cc2)CC1)NC1c2ccccc2Oc2ccccc21`, with 69.2 nM.

For the compound `O=C(CCN1CCN(c2ccc(F)cc2)CC1)NC1c2ccccc2CSc2ccccc21` (stereo not drawn), the Kb in assay [1] was 2.82 nM. The same measure, in the same setting: then `O=C(CCCN1CCN(c2ccc(F)cc2)CC1)NC1c2ccccc2COc2ccccc21` (stereo not drawn), with 33.1 nM; and `O=C(CCCN1CCN(C/C=C/c2ccccc2)CC1)NC1c2ccccc2CSc2ccccc21` (stereo not drawn), with 7.59 nM.

As for `COc1ccc(N2CCN(CCCC(=O)NC3c4ccccc4C=Cc4ccccc43)CC2)cc1OC`, in [1], the Kb is 5.01 nM. Same read-out and setting: then `Cc1ccc(N2CCN(CCCC(=O)NC3c4ccccc4CSc4ccccc43)CC2)cc1` (stereo not drawn), with 3.31 nM. Same read-out and setting: the value for `COc1ccc(N2CCN(CCCC(=O)NC3c4ccccc4CSc4ccccc43)CC2)cc1` (stereo not drawn) was 3.39 nM; that for `O=C(CCCCN1CCN(c2ccc(F)cc2)CC1)NC1c2ccccc2C=Cc2ccccc21` was 4.47 nM. The same measure, in the same setting: then `O=C(CCCN1CCN(c2ccc(Cl)cc2)CC1)NC1c2ccccc2CSc2ccccc21` (stereo not drawn), with 2.82 nM; and `O=C(CCCN1CCN(CC(=O)c2ccccc2)CC1)NC1c2ccccc2CSc2ccccc21` (stereo not drawn), with 15.5 nM. Turning to `O=C(CCCN1CCN(C(=O)c2ccccc2)CC1)NC1c2ccccc2CSc2ccccc21` (stereo not drawn), the Kb in assay [1] is 36.3 nM. Same read-out and setting: the value for `O=C(CCN1CCN(c2ccc(F)cc2)CC1)NC1c2ccccc2C=Cc2ccccc21` was 2.75 nM; that for `O=C(CCCN1CCN(c2ccccc2)CC1)NC1c2ccccc2C=Cc2ccccc21` was 3.72 nM. Still for that read-out and setting: the value for `O=C(CCCN1CCN(CCCc2ccccc2)CC1)NC1c2ccccc2CSc2ccccc21` (stereo not drawn) was 12.3 nM. Turning to `O=C(CCCN1CCN(c2ccc(F)cc2)CC1)NC1c2ccccc2C=Cc2ccccc21.O=C(O)/C=C\C(=O)O`, the Activity was determined as 0.165 delta mV in [7]; 0.042 delta mV in assay [8]; 0.188 delta mV in [9]; 0.083 delta mV in assay [10]; 0.224 delta mV in assay [11]. In [1], the Kb is 1.05 nM. As for `COc1ccc([C@@H]2Sc3ccccc3N(CCN(C)C)C(=O)[C@@H]2OC(C)=O)cc1` [DILTIAZEM], the outcome in assay [4], in assay [12], in [13] and in assay [19] was Active. The result in [16], in [17] and in [20] was inactive. The Activity in assay [18] is recorded as 0.148 delta mV; in [7], 0.227 delta mV; in [8], 0.059 delta mV; in [10] it was 0.091 delta mV; in assay [11], 0.223 delta mV. For the same compound, the half-inhibitory concentration (IC50) stood at 352 nM in assay [2] and 203 nM in assay [15].

Take `COc1cccc(N2CCN(CCCC(=O)NC3c4ccccc4C=Cc4ccccc43)CC2)c1`: in [1], the Kb is 5.37 nM. With `O=C(CCCN1CCN(c2ccc(F)cc2)CC1)NC1c2ccccc2CCc2ccccc21`, the Kb in assay [1] is 9.33 nM.

In the case of `O=C(CCCN1CCN(C/C=C/c2ccccc2)CC1)NC1c2ccccc2C=Cc2ccccc21`, the Kb in [1] is 30.9 nM.

A word on the IC50: it is the concentration at which inhibition is half-maximal.
